Experimental data published in ChEMBL document CHEMBL1137302 (J Med Chem, 2006).
Activity calls are given as the source filed them. The rule behind the calls is not given here.

Key:
[1] = biological target: D(3) dopamine receptor (Homo sapiens) (UniProt P35462); test: Agonist activity at human D3 receptor in HEK293 cells coexpressing G-alpha-qo5 by FLIPR upto 10 uM; format: functional, cell-based
[2] = Agonist activity at ferret D4 receptor in HEK293 cells coexpressing G-alpha-qo5 by FLIPR; format: functional, cell-based, Mustela putorius furo; conditions: Mustela putorius
Method in brief: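 HEK cells cotransfected with ferret D4 receptor and chimeric G protein Gqo5, with receptor activation read as a calcium flux signal on FLIPR. EC50 is the concentration giving half-maximal activation.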

[3] = biological target: D(2) dopamine receptor (Homo sapiens, UniProt P14416); test: Agonist activity at human D2 receptor in HEK293 cells coexpressing G-alpha-qo5 by FLIPR relative to dopamine upto 10 uM; format: functional, cell-based
Chain of D(2) dopamine receptor (P14416 whole entry): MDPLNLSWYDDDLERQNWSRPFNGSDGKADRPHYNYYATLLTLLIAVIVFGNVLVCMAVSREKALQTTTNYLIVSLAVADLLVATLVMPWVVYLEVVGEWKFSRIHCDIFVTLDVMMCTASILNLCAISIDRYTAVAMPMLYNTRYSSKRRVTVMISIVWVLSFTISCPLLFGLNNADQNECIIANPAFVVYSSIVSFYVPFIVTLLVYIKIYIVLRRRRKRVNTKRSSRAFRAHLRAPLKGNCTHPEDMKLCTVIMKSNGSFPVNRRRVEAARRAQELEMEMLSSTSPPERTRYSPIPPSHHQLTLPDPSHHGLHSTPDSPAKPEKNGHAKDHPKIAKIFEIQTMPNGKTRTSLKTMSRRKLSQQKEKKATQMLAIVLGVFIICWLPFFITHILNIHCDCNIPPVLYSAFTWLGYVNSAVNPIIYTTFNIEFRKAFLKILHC
Method in brief: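 Ca2+ flux by FLIPR in HEK cells cotransfected with the D2 receptor (human, ferret or rat) plus chimeric G protein Gqo5.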

[4] = biological target: T1, D(4) dopamine receptor (Homo sapiens) (UniProt P21917); test: Activity at human D4.4 receptor in HEK293 cells co-expressing Galphaqo5 by FLIPR; format: functional, cell-based; conditions: filed as agonist
T1 sequence (whole entry): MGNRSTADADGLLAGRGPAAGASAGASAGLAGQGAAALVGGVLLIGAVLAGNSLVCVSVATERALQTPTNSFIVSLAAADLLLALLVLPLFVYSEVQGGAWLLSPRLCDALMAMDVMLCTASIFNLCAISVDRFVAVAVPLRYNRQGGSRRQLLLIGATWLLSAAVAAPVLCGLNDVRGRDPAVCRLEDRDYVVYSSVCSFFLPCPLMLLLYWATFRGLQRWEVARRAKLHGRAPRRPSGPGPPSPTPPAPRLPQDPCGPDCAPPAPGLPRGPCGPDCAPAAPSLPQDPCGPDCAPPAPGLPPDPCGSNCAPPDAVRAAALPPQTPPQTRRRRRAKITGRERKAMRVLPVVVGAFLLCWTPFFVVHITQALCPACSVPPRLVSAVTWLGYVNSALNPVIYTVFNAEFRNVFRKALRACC

[5] = biological target: Phosphodiesterase 1 (Homo sapiens) (UniProt P54750+Q01064+Q14123); test: Activity at PDE1 at 10 uM; format: protein assay
Method in brief: (§1)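 Broad selectivity panel (over 70 receptors, ion channels and neuronal receptors, PDE1-6 included) run at a single 10 µM concentration.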

[6] = biological target: cGMP-dependent 3',5'-cyclic phosphodiesterase (Homo sapiens) (UniProt O00408); test: Activity at PDE2 at 10 uM; method in brief: as §1
Chain of cGMP-dependent 3',5'-cyclic phosphodiesterase (Homo sapiens) (O00408 whole entry): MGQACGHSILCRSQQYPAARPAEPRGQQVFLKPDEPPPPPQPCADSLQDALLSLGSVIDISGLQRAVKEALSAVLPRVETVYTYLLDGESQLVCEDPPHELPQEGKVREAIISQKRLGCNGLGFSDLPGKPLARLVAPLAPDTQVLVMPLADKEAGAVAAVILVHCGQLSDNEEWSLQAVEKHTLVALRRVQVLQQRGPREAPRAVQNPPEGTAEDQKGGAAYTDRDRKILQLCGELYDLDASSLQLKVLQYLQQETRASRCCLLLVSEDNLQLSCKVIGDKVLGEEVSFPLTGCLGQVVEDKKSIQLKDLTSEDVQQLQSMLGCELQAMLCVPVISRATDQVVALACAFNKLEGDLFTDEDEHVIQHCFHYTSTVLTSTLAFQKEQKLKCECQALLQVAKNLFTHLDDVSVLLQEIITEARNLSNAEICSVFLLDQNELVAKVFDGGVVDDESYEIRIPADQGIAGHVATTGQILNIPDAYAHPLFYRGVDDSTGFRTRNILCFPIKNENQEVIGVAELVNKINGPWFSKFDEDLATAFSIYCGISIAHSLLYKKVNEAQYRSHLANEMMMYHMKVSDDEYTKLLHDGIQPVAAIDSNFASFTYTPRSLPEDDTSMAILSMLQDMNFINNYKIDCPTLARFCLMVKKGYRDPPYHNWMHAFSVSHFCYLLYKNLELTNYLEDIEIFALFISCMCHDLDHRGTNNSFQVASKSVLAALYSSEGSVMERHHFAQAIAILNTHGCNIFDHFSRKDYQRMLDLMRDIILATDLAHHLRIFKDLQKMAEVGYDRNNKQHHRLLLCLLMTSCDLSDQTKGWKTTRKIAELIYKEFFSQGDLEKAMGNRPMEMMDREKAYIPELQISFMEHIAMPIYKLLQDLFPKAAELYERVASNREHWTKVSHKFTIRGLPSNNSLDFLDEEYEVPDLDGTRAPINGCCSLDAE

[7] = biological target: Phosphodiesterase 4 (Homo sapiens) (UniProt P27815+Q08499+Q07343+Q08493); test: Activity at PDE4 at 10 uM; format: protein assay; method in brief: as §1
[8] = biological target: Phosphodiesterase 6 (Homo sapiens) (UniProt Q13956+P18545+P35913+O43924+P16499+P51160); test: Activity at PDE6 at 10 uM; format: protein assay; method in brief: as §1
[9] = Half life in monkey at 1 mg/kg, po; format: ADME, organism-based, Macaca mulatta; set-up: dose 1 mg/kg, route oral; conditions: rhesus monkey, in vivo
Method in brief: (§2)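 Single 1 mg/kg dose given iv, sc or orally to Sprague-Dawley rats, dogs and monkeys; plasma concentrations followed over time (mean ± SEM, n = 3). Cmax, AUC, half-life, clearance and bioavailability calculated from the curves.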

[10] = Bioavailability in rat at 1 mg/kg, po; format: ADME, organism-based; conditions: in vivo; method in brief: as §2
[11] = AUC in rat at 1 mg/kg, sc; format: ADME, organism-based; set-up: dose 1 mg/kg, route subcutaneous; conditions: plasma; method in brief: as §2
[12] = AUC in dog at 1 mg/kg, po; format: ADME, organism-based, Canis lupus familiaris; set-up: dose 1 mg/kg, route oral; conditions: plasma; method in brief: as §2
[13] = Plasma clearance in iv dosed rat; format: ADME, organism-based; method in brief: as §2
[14] = Plasma clearance in iv dosed dog; format: ADME, organism-based, Canis lupus familiaris; method in brief: as §2
[15] = Effect on canine cardiac Purkinje fiber repolarization measured as prolongation of action potential duration at 3 ug/mL; format: functional, Canis lupus familiaris
Method in brief: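 Canine Purkinje fibers impaled with 3 M KCl microelectrodes. Fibers accepted with resting potential below -80 mV and APD 300-500 ms. Paced at BCL 2 s, then 800 and 400 ms. Two ascending concentrations applied, each after 25 min equilibration. APD90 measured at all three rates.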

[16] = system: D(2) dopamine receptor (Mustela putorius furo); test: Agonist activity at ferret D2 receptor in HEK293 cells coexpressing Galphaqo5 by FLIPR relative to dopamine upto 10 uM

Chain of D(3) dopamine receptor (Homo sapiens) (P35462 whole entry): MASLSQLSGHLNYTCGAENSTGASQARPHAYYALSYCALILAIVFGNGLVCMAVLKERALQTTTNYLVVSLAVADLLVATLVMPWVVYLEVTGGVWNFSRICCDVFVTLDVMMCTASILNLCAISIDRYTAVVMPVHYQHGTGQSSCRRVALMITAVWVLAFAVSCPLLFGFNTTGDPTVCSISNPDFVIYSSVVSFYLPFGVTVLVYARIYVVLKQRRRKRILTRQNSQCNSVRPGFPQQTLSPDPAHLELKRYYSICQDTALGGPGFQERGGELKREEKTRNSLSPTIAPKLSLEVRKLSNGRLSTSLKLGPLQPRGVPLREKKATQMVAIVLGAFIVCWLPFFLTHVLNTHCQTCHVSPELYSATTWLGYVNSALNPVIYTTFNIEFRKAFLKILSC

Activity [1]: inactive
EC50 [2]: 160 nM
Activity [3]: inactive
Activity [4]: Agonist
Activity [5]: inactive
Activity [6]: inactive
Activity [7]: inactive
Activity [8]: inactive
half-life [9]: 2 h
bioavailability [10]: 68%
AUC [11]: 1140 ng·h/mL
AUC [12]: 4280 ng·h/mL
clearance [13]: 12.3 mL/min/kg
clearance [14]: 3.33 mL/min/kg
Activity [16]: inactive
Compound: Cc1cccc(C(=O)NCN2CCC(c3cccc[n+]3[O-])CC2)c1
Activity [15]: 4.3%
